Assay results gathered from unrelated publications.
Compare with care: the assays were run in different laboratories.
Target: Tyrosine-protein kinase SYK (SYK, Homo sapiens, UniProt P43405)

SMILES | read-out | action | method | tested at | quantity | value
C[C@H]1CC[C@H](n2c3cnccc3c3cnc(Nc4ccc5c(n4)CCN(C(=O)CO)C5)nc32)CC1 | cell-free assay | – | competition with immobilised ligand | 1 µM | remaining binding | 100%
CCCCC(=O)Nc1ccc(-c2ccc3ncn(CCC)c(=O)c3c2)cn1 | binding | – | competition with immobilised ligand | 0.5 µM | remaining binding | 90%
Cc1ccc(NC(=O)c2ccnc(C(F)(F)F)c2)cc1-c1cc(OCCO)nc(N2CCOCC2)c1 | binding | – | competition with immobilised ligand | 1 µM | remaining binding | 100%
CO[C@@H]1[C@H](N(C)C(=O)c2ccccc2)C[C@H]2O[C@]1(C)n1c3ccccc3c3c4c(c5c6ccccc6n2c5c31)C(=O)NC4 | enzyme activity | inhibitor | – | 1 µM | inhibition | 96%
COc1ccc2oc(-c3ccc4nc(N)oc4c3)c/c(=N\c3ccccc3NC(=O)CCN)c2c1 | binding | – | – | 1 µM | remaining binding | 96%
CC(C)S(=O)(=O)c1ccc2nccc(Nc3ccc4sc(C5CCCC5)nc4c3)c2c1 | enzyme activity | inhibitor | – | 1 µM | activity vs control | 104%
C1=C/COCc2cc(ccc2OCCN2CCCC2)Nc2nccc(n2)-c2cccc(c2)COC/1 | cell-free assay | – | – | 0.1 µM | remaining signal | 87%
CC#CC(=O)N1CCC[C@H]1c1nc(-c2ccc(C(=O)Nc3ccccn3)cc2)c2c(N)nccn12 | enzyme activity | inhibitor | – | 1 µM | inhibition | 0%
